In the library only some 2.3% were active in any assay of this set; here they are far more common.
TRPC4 act: TRPC4 (mouse) channel activation | Q9QUQ5 | HEK293 TRPC4beta/mu-opioid, Fluo4 calcium fluorescence; hits give high values | B-score at 10 µM | hit rate 0.49% among 310,000;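 active = B-score above 5 SD of library B-scores, and initial fluorescence ratio not above library mean plus 5 SD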;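 note: positive B-score marks a calcium rise read as TRPC4 activation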
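Material: TRPC4beta and mu-opioid receptor HEK293 stable cells | Incubation: 45 min room-temperature Fluo4 loading, 110 s read | Detection: Kinetic Fluo4 calcium fluorescence | Measure: Integrated baseline-normalised fluorescence ratio, converted to per-well B score | Benchmarks: Low control buffer alone, high control maximal DAMGO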
TRPC4 block: inhibitors of mouse TRPC4 channel; Q9QUQ5; HEK293 TRPC4beta/mu-opioid, DAMGO-evoked Fluo4 calcium flux; hits give low values; B-score at 10 µM; hit rate 0.39% among 300,000; AID 2247;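 active = B-score over 3 SD under the library average, no early fluorescence shift, positive overall ratio signal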
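material = TRPC4beta/mu-opioid receptor HEK293 cell line | probe or stimulus = sequential submaximal and maximal DAMGO stimulation | compound dosing = one concentration per compound | measured by = Fluo4 Ca2+ flux fluorescence | evaluation = integrated fluorescence ratio relative to baseline, converted to per-well B score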
TRPC6 inh: blocks the mouse TRPC6 cation channel; HEK293-TRPC6, membrane potential dye, ACh-evoked depolarization; hits give low values; AID 2553; hit rate 1.1% among 310,000; Q61143; B-score at 10 µM;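 active = B-score under library mean minus 3 SD, initial fluorescence not abnormally high, positive integrated signal ratio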;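 note: B-score derived from integrated fluorescence ratio over the kinetic read; more negative B-score means stronger inhibition of depolarization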
TRPC6 activator: mouse TRPC6 channel activation; hit rate 0.13% among 310,000; Q61143; B-score at 10 µM; HEK293-TRPC6 membrane potential dye fluorescence; hits give high values;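 active = B-score of the integrated fluorescence ratio above library mean plus 3 SD, and starting fluorescence ratio within library mean plus 5 SD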;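 note: higher score means more depolarization so channel activation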
TRPC4 potent: TRPC4 (mouse) allosteric potentiation; Q9QUQ5; HEK293 TRPC4beta/mu-opioid, DAMGO EC20, Fluo-4 Ca2+ flux; hits give high values; B-score at 10 µM; hit rate 0.42% among 310,000;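 active = B-score of calcium response area above 5 SD of library B-scores, with initial fluorescence ratio within 5 SD of library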
Numbers stand for hits; - = inactive.

SMILES | TRPC4 act | TRPC4 block | TRPC6 inh | TRPC6 activator | TRPC4 potent
CN1CCN(c2ncnc3scc(-c4ccccc4Cl)c23)CC1 | - | - | - | - | -
COc1cccc(CCNC(=O)CC2C(=O)NCCN2Cc2ccc(C)o2)c1 (stereo not drawn) | - | - | - | - | -
Oc1ccccc1CNc1cccc2cccnc12 | - | - | - | - | -
Cc1ccc(C)c(-n2cc(CNCCc3cnccn3)c(-c3ccccc3)n2)c1 | 108 | - | - | - | -
Cc1sc2ccc3sccc3c2[n+]1C | - | - | -5.4 | - | -
O=C(Nc1ccc(F)cc1)Nc1cc(S(=O)(=O)N2CCOCC2)ccc1N1CCCC1 | - | - | - | - | 39
O=C(C[n+]1cccc(CNC(=O)c2ccc(OC(F)F)cc2)c1)Nc1ccc(SC(F)F)cc1 | - | -7 | - | - | -
Cc1cccc2nc(CSc3ccc(Cl)cc3)cn12 | - | -8 | - | - | -
CC(=O)NNC(=S)NC(=O)c1ccc(C)cc1 | - | - | - | - | -
CCN(CC)CCN(C(=O)c1ccc(Br)s1)c1nc2cc3c(cc2s1)OCCO3 | - | - | - | - | -
O=C(CSc1cccc(C(F)(F)F)c1)Nc1cc(S(=O)(=O)N2CCCC2)ccc1Cl | - | - | - | - | 10
CC1CCN(CCCNC(=O)c2nn(C)c3c2CS(=O)(=O)c2ccccc2-3)CC1 | - | - | - | - | -
COc1ccc(-c2c(-c3ccc(OC)c(C)c3O)n[nH]c2C)cc1 | - | - | - | - | -
Cc1ccc(Nc2nc(NCCCN3CCOCC3)nc(N)c2[N+](=O)[O-])cc1 | - | -6 | - | - | -
O=[N+]([O-])c1cccc(/C=N/Nc2nc(NCc3ccccc3)nc(N3CCOCC3)n2)c1O | 53 | - | - | - | -
O=C(c1cc2cc(Cl)ccc2[nH]1)N1CCN(Cc2ccc3c(c2)OCO3)CC1 | - | - | - | - | -
CCc1nn(CC(=O)NCc2cccnc2)c(=O)c2cc3occc3n12 | - | - | - | - | -
CC1(c2ccc(OC(F)F)cc2)NC(=O)N(CC(=O)Nc2ccc(OC(F)F)cc2)C1=O (stereo not drawn) | 54 | - | - | - | -
Cc1cccc(C(=O)Nc2sc(-c3ccccc3)cc2C(=O)O)c1 | - | -6 | - | - | -
COc1cc2c(cc1NC(=O)C(C)Sc1ccc(NC(C)=O)cc1)oc1ccccc12 (stereo not drawn) | - | - | - | - | 11
Cc1ccc2[nH]c(=O)c(CN(CC3COCCO3)C(=O)Nc3ccccc3F)cc2c1 (stereo not drawn) | - | - | - | - | -
COc1ccc(-c2[nH]ncc2-c2ccc(Cl)cc2)c(O)c1 | - | - | - | - | -
Cc1ccc(SCC(=O)NNC(=O)c2ccccc2)cc1C | - | - | - | - | -
CCn1c(=Nc2ccc(N3CCOCC3)cc2)ccc2ccccc21 | - | - | - | - | -
CCc1nc(NCCc2ccccn2)c2nnn(Cc3ccccc3F)c2n1 | 186 | - | - | - | -
SMILES | TRPC4 act | TRPC4 block | TRPC6 inh | TRPC6 activator | TRPC4 potent
O=C1COc2ccc(N3C(=O)C=CC3=O)cc2N1 | - | -7 | - | - | -
CCSc1nc(O)cc(=O)n1CC | - | - | - | - | -
COc1ccc(C(=O)NC(=S)NNC(=O)Cc2cccs2)cc1 | 49 | - | - | - | -
CC(C)C[C@H](NC(=O)c1[nH]cnc1C(=O)Nc1ccccc1)C(=O)OC(C)(C)C | - | - | - | - | -
CCC(C)NCCOCCOc1ccccc1-c1ccccc1 (stereo not drawn) | - | -7 | - | - | -
COc1ccc(CCn2c(N)c(C#N)c3nc4ccccc4nc32)cc1OC | - | -6 | - | - | -
O=C(OC(C(=O)NCC1CCCO1)c1ccc(F)cc1)c1cccs1 (stereo not drawn) | 47 | - | - | - | -
COc1ccccc1N1CCN(C(=O)c2sc3nc(C)nc(N4CCN(c5ccccn5)CC4)c3c2C)CC1 | - | -7 | - | - | -
NCCc1nc(-c2ccccc2)cs1 | 116 | - | - | - | -
Cc1ccc2oc(C(=O)N(Cc3ccccc3)C3CCS(=O)(=O)C3)c(C)c2c1 (stereo not drawn) | 43 | - | - | - | -
CCCCC(=O)Nc1cccc2c1C(=O)N(c1ccccc1)C2=O | - | - | - | - | 24
COc1ccc(C(=O)CN2C(=O)NC3(CCCc4ccccc43)C2=O)c(OC)c1 (stereo not drawn) | - | - | - | - | -
Cn1c(Cc2ccc3c(c2)OCO3)nnc1SCC(=O)NC1CCCC1 | - | - | - | - | -
CCOC(=O)c1c(C)n(-c2ccc(C)cc2)c2ccc(OCC(O)CNCC3CCCO3)cc12 (stereo not drawn) | - | - | - | - | 33
c1ccc(CN2CCN(c3nc(NCc4ccco4)c4ccccc4n3)CC2)cc1 | - | - | - | - | -
Cc1cccc(Cn2c(SCCN3CCCCC3)nc3c2c(=O)[nH]c(=O)n3C)c1 | - | - | -5.7 | - | -
O=C(Cc1cn(Cc2cccc(Cl)c2)c2ccccc12)N1CCCC1 | - | - | - | - | 16
COc1ccccc1N1CCN(C(=O)CN2C(=O)c3ccccc3S2(=O)=O)CC1 | - | - | - | - | -
O=C1CC(C(=O)N2CCCc3ccccc32)CN1c1ccc(Cl)cc1 (stereo not drawn) | - | - | - | - | -
Cc1[nH]c2ccc(Br)cc2c(=O)c1CN1CCCCC1 | - | - | - | - | 10
Cc1ccc(Cn2c(Cc3ccccc3)nc3ccccc32)cc1 | - | -6 | - | - | -
CCCn1nnc(NC(=S)NC(=O)/C=C/c2ccco2)n1 | - | - | - | - | -
CCCCN(C)CCNC(=O)c1cc(-c2cccnc2)nc2ccc(S(=O)(=O)N3CCC(C)CC3)cc12 | 57 | - | - | - | -
O=C(C1CCCN(Cc2ccccc2)C1)N1CCc2ccccc2C1 (stereo not drawn) | 160 | - | - | - | -
Cc1ccc2nc(-c3ccncc3)cc(-c3ccccc3)c2c1 | - | - | - | - | -
COc1cc(/C=C2\C(=O)N(c3ccc(NC(C)=O)cc3)N=C2c2ccccc2)ccc1O | - | - | - | - | 15
COc1ccc(C(CNC(=O)c2cc(C)on2)N(C)C)cc1 (stereo not drawn) | 84 | - | - | - | -
CCOc1ccc(N2C(=O)C3=C(C(c4ccc(Cl)cc4)=NCCN3)C2c2cccnc2)cc1 (stereo not drawn) | - | - | - | - | -
O=C(O)c1ccc(N/N=C/c2ccc(C(F)(F)F)cc2)cc1 | - | -5 | - | - | -
COc1ccc(C(=O)c2no[n+]([O-])c2C(=O)c2ccc(OC)cc2)cc1 | - | - | - | - | 53
